Assay outcomes from PubChem BioAssay.
rCAG RNA binder: binders of r(CAG) RNA repeats, primary screen, biochemical, fluorescence; r(CAG) RNA repeat, TO-PRO-1 dye displacement fluorescence; inhibition, % at 3 µM; actives 1.3% (n = 370,000);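 active means inhibition above the plate cutoff, the mean of all test compounds on that plate plus 3 SD, cut at about 35% in these data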;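 further: 0% = DMSO alone and 100% = 100 µM mitoxantrone as full dye displacement; higher means more dye released from RNA so lower well fluorescence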
DAGLB inh: DAGLB lipase inhibitors, primary screen, biochemical, fluorescence, HTS; HEK293T DAGLB membrane lysate, EnzChek fluorogenic substrate; inhibition, % at 5.17 µM; actives 0.059% (n = 340,000); in the data active means inhibition above about 34%;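 further: 0% = enzyme with vehicle and 100% = wells lacking enzyme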
PRMT1 inh: PRMT1 methyltransferase inhibitors, primary screen, biochemical, fluorescence polarization | actives 1.3% (n = 370,000) | recombinant PRMT1, activity-based probe fluorescence polarization | inhibition, % at 2.79 µM | AID 652257, 2013;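 active means inhibition above about 21% made by adding two undisclosed values, limit read from the data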
LEDGF integ inh: blockers of LEDGF/p75-dependent integrase strand transfer – biochemical, TR-FRET, high throughput, primary screen; TR-FRET IN-LEDGF/p75 DNA integration, Eu/Cy5; inhibition, % at 3.7 µM; actives 0.64% (n = 370,000); AID 743269, 2014;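 active means inhibition above the screen-wide mean plus 3 SD, cut at about 13% in these data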;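 further: signal is the Cy5 over europium emission ratio at 671 and 618 nm; 0% = plate median of compound wells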
HTRA1 inh: HTRA1 serine protease inhibitors, primary screen, biochemical, fluorescence polarization, HTS | Q92743 | recombinant HTRA1, FP-rhodamine activity-based probe | inhibition, % at 5.96 µM | actives 0.5% (n = 340,000); in the data active means inhibition above about 36%;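 further: 0% = enzyme with DMSO and 100% = wells lacking enzyme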
ABHD4 inh: ABHD4 inhibitors, primary screen, biochemical, fluorescence polarization, mouse. (Lyso)-N-acylphosphatidylethanolamine lipase (Mus musculus), Q8VD66. purified mABHD4, FP-Rh probe fluorescence polarization. inhibition, % at 8.92 µM. actives 0.54% (n = 370,000). AID 720543, 2013;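 active means inhibition exceeding the mean over every tested compound plus 3 SD, cut at about 30% in these data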;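 further: 0% = plate median of compound wells and 100% = S159A mutant with DMSO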
Target sequence (Q8VD66 whole entry, looked up): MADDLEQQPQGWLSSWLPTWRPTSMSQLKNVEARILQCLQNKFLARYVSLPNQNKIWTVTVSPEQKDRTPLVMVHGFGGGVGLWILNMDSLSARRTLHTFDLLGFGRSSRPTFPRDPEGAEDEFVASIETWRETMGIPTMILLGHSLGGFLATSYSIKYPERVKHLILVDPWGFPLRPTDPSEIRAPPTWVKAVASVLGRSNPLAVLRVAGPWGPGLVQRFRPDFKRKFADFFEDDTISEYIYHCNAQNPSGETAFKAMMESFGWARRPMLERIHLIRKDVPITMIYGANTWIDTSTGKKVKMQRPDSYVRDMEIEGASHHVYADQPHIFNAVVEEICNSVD
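assay system = mABHD4 protein | compound dosing = single nominal dose of 8.92 µM, 0.89% DMSO final | read-out basis = percent inhibition of probe binding, normalized to plate controls | schedule = Enzyme–compound pre-incubation 45 min, then probe 60 min, both 25 °C | detection = fluorescence polarization, excitation 525 nm, emission 598 nm, BODIPY TMR filters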
IN multimer act: HIV-1 IN multimer formation enhancers, counter-screen for LEDGF/p75 integration inhibitor project, biochemical, TR-FRET; AID 1053131, 2014; actives 17% (n = 2,000); TR-FRET HIV-1 integrase multimerization; shares compounds with LEDGF integ inh; activation, % at 7.7 µM; in the data active means activation above about 8.9%
TRFRET interf: TR-FRET optical interference artefacts, confirmation, artefact control for LEDGF/p75-dependent integration inhibitor project, biochemical, HIV-1 IN multimerization; TR-FRET optical interference counterscreen; inhibition, % at 7.7 µM; 2,000 tested, under 10 active; shares compounds with LEDGF integ inh;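 active means inhibition above the mean over all tested compounds plus 3 SD, which no compound reached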;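 further: 0% = integrase with antibodies and DMSO and 100% = antibodies without integrase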
IN-LEDGF confirm: inhibitors of HIV-1 IN-LEDGF/p75 DNA integration, confirmation, biochemical, TR-FRET. shares compounds with LEDGF integ inh. TR-FRET LEDGF/p75-dependent HIV-1 integration. inhibition, % at 3.7 µM. actives 36% (n = 2,000). AID 1053136, 2014; in the data active means inhibition above about 14%
Numbers without * were called inactive; . = no result given; ! = not confirmed by another sample. Sampled rows, rich in hits. Any-hit rate of the full collection: about 3.2%.

SMILES	rCAG RNA binder	DAGLB inh	PRMT1 inh	LEDGF integ inh	HTRA1 inh	ABHD4 inh	IN multimer act	TRFRET interf	IN-LEDGF confirm
COc1cc(N)c2ncccc2c1Cl	5	1	8	44*	6	34*	-1	3	6
CC(C)c1ccc(/C=C/C(=O)NCCCc2ccccc2)cc1	0	-12	-3	76*	-35	-5	3	-15	-1
COc1cc(-c2ccc3c(=O)c4ccccc4sc3c2)cc(OC)c1OC	5	-1	1	16*	-1	-1	9.3*	-32	-8
O=S(=O)(c1ccc(NC(=S)NC2CCCC2)cc1)N1CCCC1	8	1	0	7	-9	-6	.	.	.
COc1ccc2sc(-c3ccc(S(C)(=O)=O)cc3)c(C(=O)NCCCN3CCCC3=O)c2c1	0	-3	4	-4	12	0	.	.	.
CCCNC(=O)C1CCN(S(=O)(=O)c2ccc3nc4c(c(C(=O)O)c3c2)CCCCC4)CC1	2	-3	-2	3	4	0	.	.	.
COc1cc(NC(=S)NCc2cccnc2)c(OC)cc1Cl	0	0	0	80*	4	-3	1	-4	2
CC(=O)N1CCN(c2ccc(N)cc2)CC1	8	1	18	26*	13	12	0	0	-1
COc1cc(C(=O)Nc2ccc(C(=O)O)cc2)ccc1OC(C)=O	-1	-3	2	-2	5	6	.	.	.
CCCCNS(=O)(=O)c1ccc2nc(SCC(N)=O)[nH]c2c1	-2	0	3	-7	0	7	.	.	.
Cc1ccc(C2C(C#N)=C(N)Oc3n[nH]c(-c4cccnc4)c32)o1 (configuration not stated)	1	-1	2	3	0	1	.	.	.
CCCCc1nnc(NC(=O)CN2C(=O)C3CCCCC3C2=O)s1 (configuration not stated)	-3	2	0	-3	3	2	.	.	.
CCOc1ccc(NC(=O)CN(C)c2ccc(S(=O)(=O)N3CCOCC3)cn2)cc1OCC	-1	3	0	15*	4	-1	1	-4	-2
Cc1ccc(NC(=O)C(=O)NCC2CCCO2)cc1C (configuration not stated)	-4	-2	-1	78*	7	-7	0	1	-3
COc1cccc(C(=O)Nc2nc(-c3ccccc3)c(-c3ccccc3)o2)c1	5	-2	-1	14*	-41	-10	0	-2	19*
Cc1cccc(-c2ccc3[nH]c4c(c3c2)CCN2C[C@@H]([C@H](C)OC(=O)Nc3ccccc3C)[C@@H](N(C)C(=O)Nc3ccccc3C)C[C@@H]42)c1	15	-1	-1	56*	-25	21	2	-5	-5
Cc1ccn(CCC(=O)N2CCCC(N3CCN(c4ccccc4C)CC3)C2)n1 (configuration not stated)	0	1	-5	58*	7	7	-1	4	0
COC(=O)[C@@]12C[C@@H](CC(=O)NCC34CC5CC(CC(C5)C3)C4)C(=O)N(Cc3ccco3)C1=CCC(C)(C)C2	3	.	4	2	.	8	.	.	.
COc1ccc(-c2nnc(Nc3nc4c(OC)cccc4s3)o2)cc1	27	12	-5	1	12	5	.	.	.
COP(=O)(OC)C(=NNS(=O)(=O)c1ccc(C)cc1)c1ccccc1	2	-4	13	27*	0	2	-1	5	0
Cc1cccc(OCc2nnc(SCC(=O)O)n2Cc2ccccc2)c1	11	0	-1	-1	-1	0	.	.	.
O=C(Cc1cccc(C(F)(F)F)c1)NCc1ccc(Cl)cc1Cl	-2	-6	0	4	-22	-15	.	.	.
O=C(COC(=O)C1CC(=O)N(c2nc(-c3ccccc3)cs2)C1)c1ccccc1 (configuration not stated)	7	-7	0	1	-23	-8	.	.	.
O=C(/C=C/c1ccco1)N(c1ccccn1)c1ccccn1	16	0	9	22*	7	15	8	-40	46*
Cc1nn(CC(=O)N2CCc3ccccc32)c(C)c1S(=O)(=O)NC(C)(C)C	3	1	-2	4	-1	-7	.	.	.
SMILES	rCAG RNA binder	DAGLB inh	PRMT1 inh	LEDGF integ inh	HTRA1 inh	ABHD4 inh	IN multimer act	TRFRET interf	IN-LEDGF confirm
Cc1cc(/C=C\c2nc(O)c([N+](=O)[O-])c(=O)[nH]2)c(C)n1-c1ccccc1	28	8	15	29*	3	8	3	-14	7
CC(C)(C)C1(C)OC(C(N)=O)C(C(N)=O)O1 (configuration not stated)	-2	0	-3	1	-7	1	.	.	.
COc1ccc(OC)c(NC(=O)CNC(=O)c2ccc([N+](=O)[O-])cc2)c1	0	1	-1	0	3	-1	.	.	.
CCCCC(=O)Nc1cc(C)c(NC(=O)c2ccco2)cn1	-6	-3	0	27*	7	1	1	-3	0
O=C(Nc1cccs1)Nc1ccccc1Cl	2	4	3	15*	-4	-1	4	-20	6
CCCCn1nnnc1C1(C)CCC(=O)N1CCCn1ccnc1 (configuration not stated)	1	.	7	16*	.	9	4	-13	7
COCCNC(=O)CSC1=N/C(=C/c2ccc(Cl)c(Cl)c2)C(=O)N1c1ccccc1F	4	-2	4	91*	-23	-11	0	0	-3
COc1ccc(C(=O)Nc2ccc3c(c2)OCCO3)cc1Br	1	-1	0	-1	-8	4	.	.	.
O=C(COC(=O)CSc1ccc([N+](=O)[O-])cc1)NCc1ccco1	0	-2	6	2	0	4	.	.	.
O=C(N/N=C/c1ccc(O)cc1O)C(=O)N/N=C/c1ccc(O)cc1O	7	3	9	15*	36	21	13*	-64	26*
C[C@@H]1O[C@@H](Oc2c(-c3ccc(O)c(O)c3)oc3cc(O)cc(O)c3c2=O)[C@H](O)[C@H](O)[C@H]1O	4	4	10	21*!	-3	21	16*	-81	58*
COC(=O)c1ccc(NC(=S)N2CCN(Cc3ccccc3Cl)CC2)cc1	-1	0	5	76*	-16	3	0	-1	-10
COc1ccccc1Nc1nnc(C)c(=O)[nH]1	0	-1	3	1	-1	-10	.	.	.
COc1ccc(Br)cc1CNc1ccc2[nH]c(=O)[nH]c2c1	0	3	10	-2	12	10	.	.	.
